Results from ChEMBL document CHEMBL4049451, “Exploring the Role of N6-Substituents in Potent Dual Acting 5'-C-Ethyltetrazolyladenosine Derivatives: Synthesis, Binding, Functional Assays, and Antinociceptive Effects in Mice ∇” (J Med Chem, 2017).
The source made the active and inactive calls. The rule behind the calls is not given here.

How the values were obtained:
Adenosine receptor A3 [1] = biological target: T1, Adenosine receptor A3 (Rattus norvegicus, UniProt P28647); experiment: Displacement of [3H]NECA from recombinant rat adenosine A3 receptor expressed in CHO cell membranes after 3 hrs by microbeta scintillation counting
T1 sequence (P28647 whole entry): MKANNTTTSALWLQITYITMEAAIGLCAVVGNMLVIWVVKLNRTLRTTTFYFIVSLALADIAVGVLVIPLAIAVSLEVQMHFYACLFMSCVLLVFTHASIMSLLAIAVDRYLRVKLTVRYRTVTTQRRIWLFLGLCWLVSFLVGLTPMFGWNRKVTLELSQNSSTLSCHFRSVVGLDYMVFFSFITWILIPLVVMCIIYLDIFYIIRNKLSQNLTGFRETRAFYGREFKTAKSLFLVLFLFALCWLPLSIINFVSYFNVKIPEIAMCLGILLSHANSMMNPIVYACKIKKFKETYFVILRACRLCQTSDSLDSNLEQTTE
How it was run: (§1)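 CHO membranes with stable human A1, A2A, A3 or rat A3 (1000g then 100 000g spin, stored -80 °C). Competition: hA1 1 nM [3H]CCPA, nonspecific with 1 mM theophylline; hA2A 10 nM [3H]NECA; hA3 1 nM [3H]HEMADO; rA3 30 nM [3H]NECA; latter three nonspecific with 100 μM R-PIA.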

Mus musculus [2] = experiment: Antinociceptive activity in formalin induced nociceptive mouse model assessed as inhibition of nociceptive behavior at 0.3 mg/kg, ip administered 10 mins prior to formalin induction measured for 15 to 60 mins in presence of adenosine A3 agonist 2Cl-IBMECA; format: functional, organism-based
How it was run: (§2)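 Mice, randomized, n = 8–10 per group; ip compound or vehicle (10% DMSO in 0.9% NaCl) 10 min before formalin (1.25% in saline, 30 μL) into dorsal hind paw. Lifting, licking, shaking, flinching timed every 5 min for 60 min; phase 1 0–7 min, phase 2 15–60 min; mean ± SEM.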

Mus musculus [3] = experiment: Antinociceptive activity in formalin induced nociceptive mouse model at 1 mg/kg, ip administered 10 mins prior to formalin induction measured up to 60 mins; format: functional, organism-based; how it was run: as §2
Mus musculus [4] = experiment: Antinociceptive activity in formalin induced nociceptive mouse model assessed as reduction in nociceptive behavior at 0.3 mg/kg, ip administered 10 mins prior to formalin induction measured up to 7 mins in presence of adenosine A3 agonist 2Cl-IBMECA; format: functional, organism-based; how it was run: as §2
Mus musculus [5] = experiment: Antinociceptive activity in formalin induced nociceptive mouse model assessed as reduction in late nociceptive behavior at 0.5 mg/kg, ip administered 10 mins prior to formalin induction measured for 15 to 60 mins in presence of adenosine A3 receptor antagonist MRS1334; format: functional, organism-based; how it was run: as §2
[6] = Lipophilicity, log P of the compound; format: physicochemical; settings: octanol/water
[7] = biological target: T2, Adenosine receptor A2b (Homo sapiens) (UniProt P29275); experiment: Agonist activity at recombinant human adenosine A2B receptor expressed in CHO cell membranes assessed as stimulation of adenylyl cyclase activity relative to NECA; format: functional, cell-based
T2 sequence (whole entry): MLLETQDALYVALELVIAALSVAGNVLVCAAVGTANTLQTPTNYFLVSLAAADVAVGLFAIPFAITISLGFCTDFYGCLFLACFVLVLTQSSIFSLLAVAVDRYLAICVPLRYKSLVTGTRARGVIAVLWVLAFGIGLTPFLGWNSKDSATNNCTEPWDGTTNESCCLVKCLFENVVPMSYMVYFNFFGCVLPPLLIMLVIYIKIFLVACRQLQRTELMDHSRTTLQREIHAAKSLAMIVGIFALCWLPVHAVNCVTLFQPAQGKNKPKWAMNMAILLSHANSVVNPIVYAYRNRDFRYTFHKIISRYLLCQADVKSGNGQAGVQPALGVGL
How it was run: (§3)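 hA2A or hA2B in CHO cell membranes (one high-speed spin, pellet in 50 mM Tris/HCl pH 7.4, used immediately); agonist stimulation of adenylyl cyclase gives EC50; partial agonism judged as efficacy against 100 μM NECA as full agonist. Geometric means, 95% confidence intervals, n = 3.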

Adenosine receptor A3 [8] = biological target: T3, Adenosine receptor A3 (Homo sapiens, UniProt P0DMS8); experiment: Displacement of [3H]HEMADO from recombinant human adenosine […] receptor expressed in CHO cell membranes after 3 hrs by microbeta scintillation counting; how it was run: as §1
T3 sequence (P0DMS8 whole entry): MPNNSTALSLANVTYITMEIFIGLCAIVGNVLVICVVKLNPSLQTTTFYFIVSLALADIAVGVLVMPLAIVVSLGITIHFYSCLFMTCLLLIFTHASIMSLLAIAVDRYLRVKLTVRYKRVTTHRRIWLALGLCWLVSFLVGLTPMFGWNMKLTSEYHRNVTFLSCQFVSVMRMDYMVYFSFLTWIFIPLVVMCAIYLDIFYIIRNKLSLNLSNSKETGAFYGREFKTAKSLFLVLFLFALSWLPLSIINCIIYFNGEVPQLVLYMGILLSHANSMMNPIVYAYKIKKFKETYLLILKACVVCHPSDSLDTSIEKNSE

Adenosine receptor A2a [9] = biological target: T4, Adenosine receptor A2a (Homo sapiens, UniProt P29274); experiment: Agonist activity at recombinant human adenosine A2A receptor expressed in CHO cell membranes assessed as stimulation of adenylyl cyclase activity by [alpha-32P]ATP assay; format: functional, cell-based; how it was run: as §3
Homo sapiens [10] = species on record: Homo sapiens; experiment: Selectivity ratio of Ki for recombinant human adenosine A2A receptor expressed in CHO cell membranes to Ki for recombinant human adenosine A3 receptor expressed in CHO cell membranes; format: cell-based; how it was run: as §1
Adenosine receptor A1 [11] = biological target: T5, Adenosine receptor A1 (Homo sapiens, UniProt P30542); experiment: Displacement of [3H]CCPA from recombinant human adenosine A1 receptor expressed in CHO cell membranes after 3 hrs by microbeta scintillation counting; how it was run: as §1
T5 sequence (P30542 whole entry): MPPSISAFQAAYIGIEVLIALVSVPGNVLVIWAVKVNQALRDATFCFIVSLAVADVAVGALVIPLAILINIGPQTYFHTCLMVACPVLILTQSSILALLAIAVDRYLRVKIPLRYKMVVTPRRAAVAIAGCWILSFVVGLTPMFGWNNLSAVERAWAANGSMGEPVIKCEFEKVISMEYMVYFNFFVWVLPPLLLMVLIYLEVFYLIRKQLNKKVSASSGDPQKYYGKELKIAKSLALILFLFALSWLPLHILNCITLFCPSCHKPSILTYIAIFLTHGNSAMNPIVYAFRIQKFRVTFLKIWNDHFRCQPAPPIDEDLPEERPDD

Adenosine receptor A2b = biological target: T6, Adenosine receptor A2b (Homo sapiens, UniProt P29275); experiment: Agonist activity at recombinant human adenosine A2B receptor expressed in CHO cell membranes assessed as stimulation of adenylyl cyclase activity by [alpha-32P]ATP assay; format: functional, cell-based; how it was run: as §3
T6 sequence (P29275 whole entry): T2 sequence (whole entry)

Adenosine receptor A3 [12] = biological target: T3, Adenosine receptor A3; experiment: Antagonist activity at recombinant human adenosine A3 receptor expressed in CHO cell membranes assessed as reversal of NECA-mediated inhibition of adenylyl cyclase activity after 10 mins by [alpha-32P]ATP assay; format: functional, cell-based
[13] = Selectivity ratio of Ki for recombinant rat adenosine A3 receptor expressed in CHO cell membranes to Ki for recombinant human adenosine A3 receptor expressed in CHO cell membranes; format: cell-based; how it was run: as §1
Adenosine receptor A2a [14] = biological target: T4, Adenosine receptor A2a; experiment: Agonist activity at recombinant human adenosine A2A receptor expressed in CHO cell membranes assessed as stimulation of adenylyl cyclase activity relative to NECA; format: functional, cell-based; how it was run: as §3
[15] = biological target: Adenosine receptors; A1 & A3 (Homo sapiens) (UniProt P30542+P0DMS8); experiment: Selectivity ratio of Ki for recombinant human adenosine A3 receptor expressed in CHO cell membranes to Ki for recombinant human adenosine A1 receptor expressed in CHO cell membranes; format: cell-based; how it was run: as §1
Adenosine receptor A1 [16] = biological target: T5, Adenosine receptor A1; experiment: Agonist activity at recombinant human adenosine A1 receptor expressed in CHO cell membranes assessed as inhibition of forskolin-stimulated adenylyl cyclase activity after 10 mins in presence of [alpha-32P]ATP; format: functional, cell-based
How it was run: (§4)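 hA1 in CHO cell membranes (single high-speed spin, resuspended in 50 mM Tris/HCl pH 7.4, used immediately); agonist inhibition of forskolin-stimulated adenylyl cyclase; efficacy relative to CCPA as reference full agonist (100%). Geometric means with 95% confidence intervals, n = 3.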

Adenosine receptor A2a [17] = biological target: T4, Adenosine receptor A2a; experiment: Displacement of [3H]NECA from recombinant human adenosine A2A receptor expressed in CHO cell membranes after 3 hrs by microbeta scintillation counting; how it was run: as §1
[18] = biological target: T7, Adenosine receptor A1 (Homo sapiens) (UniProt P30542); experiment: Partial agonist activity at recombinant human adenosine A1 receptor expressed in CHO cell membranes assessed as inhibition of forskolin-stimulated adenylyl cyclase activity after 10 mins in presence of [alpha-32P]ATP relative to CCPA; format: functional, cell-based; how it was run: as §4
T7 sequence (whole entry): T5 sequence (P30542 whole entry)

Homo sapiens [19] = species on record: Homo sapiens; experiment: Selectivity ratio of Ki for recombinant human adenosine A2A receptor expressed in CHO cell membranes to Ki for recombinant human adenosine A1 receptor expressed in CHO cell membranes; format: cell-based; how it was run: as §1
Mus musculus [20] = experiment: Antinociceptive activity in formalin induced nociceptive mouse model assessed as reduction in late nociceptive behavior administered via ip 10 mins prior to formalin induction measured for 15 to 60 mins; format: functional, organism-based; how it was run: as §2
[21] = biological target: T7, Adenosine receptor A1 (Homo sapiens); experiment: Agonist activity at recombinant human adenosine A1 receptor expressed in CHO cell membranes assessed as inhibition of forskolin-stimulated adenylyl cyclase activity after 10 mins relative to CCPA; format: functional, cell-based; how it was run: as §4
Mus musculus [22] = experiment: Antinociceptive activity in formalin induced nociceptive mouse model assessed as reduction in nociceptive behavior at 1 mg/kg, ip administered 10 mins prior to formalin induction measured for 15 to 60 mins in presence of adenosine A3 agonist 2Cl-IBMECA; format: functional, organism-based; how it was run: as §2
Mus musculus [23] = experiment: Antinociceptive activity in formalin induced nociceptive mouse model assessed as reduction in nociceptive behavior at 1 mg/kg, ip administered 10 mins prior to formalin induction measured up to 7 mins in presence of adenosine A3 agonist 2Cl-IBMECA; format: functional, organism-based; how it was run: as §2
Mus musculus [24] = experiment: Antinociceptive activity in formalin induced nociceptive mouse model assessed as reduction in nociceptive behavior at 0.5 mg/kg, ip administered 10 mins prior to formalin induction measured up to 7 mins; format: functional, organism-based; how it was run: as §2
Mus musculus [25] = experiment: Antinociceptive activity in formalin induced nociceptive mouse model assessed as reduction in nociceptive behavior at 0.5 mg/kg, ip administered 10 mins prior to formalin induction measured for 15 to 60 mins; format: functional, organism-based; how it was run: as §2

T4 sequence (P29274 whole entry): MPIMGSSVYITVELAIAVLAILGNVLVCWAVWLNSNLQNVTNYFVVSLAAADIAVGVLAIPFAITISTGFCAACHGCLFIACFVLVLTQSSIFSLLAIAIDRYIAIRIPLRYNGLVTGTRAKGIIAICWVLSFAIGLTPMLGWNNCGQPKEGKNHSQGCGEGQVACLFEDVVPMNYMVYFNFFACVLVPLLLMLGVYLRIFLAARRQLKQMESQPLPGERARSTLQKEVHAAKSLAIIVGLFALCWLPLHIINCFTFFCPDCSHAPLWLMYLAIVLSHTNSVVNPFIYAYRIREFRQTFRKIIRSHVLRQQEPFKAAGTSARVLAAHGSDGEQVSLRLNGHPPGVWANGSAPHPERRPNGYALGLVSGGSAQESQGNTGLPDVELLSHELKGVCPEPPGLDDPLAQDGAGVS

SMILES | Ki (Adenosine receptor A3 [1]) | Activity (Mus musculus [3]) | logP [6] | Efficacy [7] | Ki (Adenosine receptor A3 [8]) | EC50 (Adenosine receptor A2a [9]) | Ratio Ki (Homo sapiens [10]) | Ki (Adenosine receptor A1 [11]) | EC50 (Adenosine receptor A2b) | EC50 (Adenosine receptor A3 [12]) | Ratio Ki [13] | Efficacy (Adenosine receptor A2a [14]) | Ratio Ki [15] | EC50 (Adenosine receptor A1 [16]) | Ki (Adenosine receptor A2a [17]) | Ratio Ki (Homo sapiens [19]) | also measured
CCn1nnc([C@H]2O[C@@H](n3cnc4c(NC)ncnc43)[C@H](O)[C@@H]2O)n1 | 484 nM | Dose-dependent effect |  |  |  |  |  |  |  |  |  |  |  |  |  |  | inhibition (Mus musculus [2]): Active; Activity (Mus musculus [4]): Active; Activity (Mus musculus [5]): inactive
CCn1nnc([C@H]2O[C@@H](n3cnc4c(NCc5cccc(I)c5)nc(Cl)nc43)[C@H](O)[C@@H]2O)n1 | 2.53 nM | inactive | 4.06 |  |  |  |  |  |  |  |  |  |  |  |  |  | 
CCn1nnc([C@H]2O[C@@H](n3cnc4c(NCc5cccc(I)c5)ncnc43)C(O)C2O)n1 (single isomer, unassigned) | 6.1 nM |  |  | > 90% | 0.532 nM | 2.87 nM | 32 | 0.768 nM | 235 nM | 2.38 nM | 12 | > 90% | 0.69 | 27.4 nM | 16.8 nM | 22 | inhibition [18]: 87%
CCn1nnc([C@H]2O[C@@H](n3cnc4c(NCc5cccc(Cl)c5)ncnc43)[C@H](O)[C@@H]2O)n1 | 2.69 nM |  | 2.57 | > 90% | 0.386 nM | 6.71 nM | 77 | 1.41 nM | 592 nM | 2.2 nM | 6.9 | > 90% | 0.27 | 58.5 nM | 29.8 nM | 21 | Activity (Mus musculus [20]): Dose-dependent effect; Efficacy [21]: > 90%
O[C@@H]1[C@H](O)[C@@H](CCl)O[C@H]1n1cnc2c(NC3C[C@@H]4CC[C@@H]3C4)ncnc21 (mixture of isomers) |  |  |  |  |  |  |  |  |  |  |  |  |  |  |  |  | Activity (Mus musculus [22]): Active; Activity (Mus musculus [23]): Active; Activity (Mus musculus [24]): inactive; Activity (Mus musculus [25]): inactive
